Data on 14 molecules can be found in BindingDB's records for doi:10.1021/jm050754u (Abbott Laboratories, 2006).

Structures are written as SMILES.

The target of one experiment is Bcl-2-like protein 1 (Homo sapiens, UniProt Q07817). The experiment can be described thus: Activity towards mouse FL5.12 cell line transfected with Bcl-XL in presence of gelatin. The procedure, abridged: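 Bcl-XL-transfected murine FL5.12 (IL-3 dependent) grown in RPMI with 10% FBS and WEHI-3B conditioned medium as the IL-3 source. Switched to IL-3-depleted, FBS-free medium for 2 days. Then placed in gelatin assay medium (3.4 mg/mL bovine gelatin) or 3% FBS assay medium. Serial compound dilutions added for 24 h. Viability read by MTS or CellTiter-Glo; duplicate values per determination; EC50.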
Bcl-2-like protein 1, sequence (Q07817 whole entry): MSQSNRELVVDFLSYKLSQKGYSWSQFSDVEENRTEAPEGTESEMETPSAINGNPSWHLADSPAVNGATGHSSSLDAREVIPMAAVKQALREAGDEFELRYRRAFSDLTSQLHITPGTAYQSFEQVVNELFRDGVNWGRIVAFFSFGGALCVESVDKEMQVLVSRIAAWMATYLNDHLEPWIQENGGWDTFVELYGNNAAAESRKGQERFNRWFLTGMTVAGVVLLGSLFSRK
With `COc1cc(CCCN2CCOCC2)ccc1-c1ccc(C(=O)NS(=O)(=O)c2ccc(N[C@H](CCCCN)CSc3ccccc3)c([N+](=O)[O-])c2)cc1` [4-((R)-5-amino-1-phenylsulfanylmethylpentylamino)-N-[2'-methoxy-4'-(3-morpholin-4-ylpropyl)biphenyl-4-carbonyl]-3-nitrobenzenesulfonamide], the EC50 amounted to 3050 nM.

Target in a further experiment: not listed separately
The experiment can be described thus: Activity towards mouse FL5.12 cell line transfected with Bcl-XL in presence of gelatin.
Consider `COc1cc(CCCN2CCOCC2)ccc1-c1ccc(C(=O)NS(=O)(=O)c2ccc(N[C@@H](CCN(C)C)CSc3ccccc3)c([N+](=O)[O-])c2)cc1` [4-((S)-3-dimethylamino-1-phenylsulfanylmethylpropylamino)-N-[2'-methoxy-4'-(3-morpholin-4-ylpropyl)biphenyl-4-carbonyl]-3-nitrobenzenesulfonamide], for which the EC50 stood at 32500 nM. With `CN(C)C(=O)C[C@H](CSc1ccccc1)Nc1ccc(S(=O)(=O)NC(=O)c2ccc(N3CCC(C)(C)CC3)cc2)cc1[N+](=O)[O-]` [(R)-3-{4-[4-(4,4-dimethylpiperidin-1-yl)benzoylsulfamoyl]-2-nitrophenylamino}-N,N-dimethyl-4-phenylsulfanylbutyramide], the 50% effective concentration (EC50) stood at 2140 nM.

Consider `CN(C)CCC[C@H](CSc1ccccc1)Nc1ccc(S(=O)(=O)NC(=O)c2ccc(N3CCC(C)(C)CC3)cc2)cc1[N+](=O)[O-]` [4-((R)-4-dimethylamino-1-phenylsulfanylmethylbutylamino)-N-[4-(4,4-dimethylpiperidin-1-yl)benzoyl]-3-nitrobenzenesulfonamide], for which the EC50 was determined as 2000 nM. With `CN(C)CC[C@@H](CSc1ccccc1)Nc1ccc(S(=O)(=O)NC(=O)c2ccc(N3CCC(C)(C)CC3)cc2)cc1[N+](=O)[O-]` [4-((S)-3-dimethylamino-1-phenylsulfanylmethylpropylamino)--[4-(4,4-dimethylpiperidin-1-yl)benzoyl]-3-nitrobenzenesulfonamide], the 50% effective concentration (EC50) stood at 9500 nM. The same measure, in the same setting: for `COc1cc(CCCN2CCOCC2)ccc1-c1ccc(C(=O)NS(=O)(=O)c2ccc(N[C@H](CCN3CCOCC3)CSc3ccccc3)c([N+](=O)[O-])c2)cc1` [N-[2'-methoxy-4'-(3-morpholin-4-ylpropyl)biphenyl-4-carbonyl]-4-((R)-3-morpholin-4-yl-1-phenylsulfanylmethylpropylamino)-3-nitrobenzenesulfonamide] the value was 382 nM; for `COc1cc(CCCN2CCOCC2)ccc1-c1ccc(C(=O)NS(=O)(=O)c2ccc(N[C@@H](CSc3ccccc3)CC(=O)N(C)C)c([N+](=O)[O-])c2)cc1` [(R)-3-(4-{[2'-methoxy-4'-(3-morpholin-4-ylpropyl)biphenyl-4-carbonyl]sulfamoyl}-2-nitrophenylamino)-N,N-dimethyl-4-phenylsulfanylbutyramide], 1280 nM; for `COc1cc(CCCN2CCOCC2)ccc1-c1ccc(C(=O)NS(=O)(=O)c2ccc(N[C@H](CCCCN(C)C)CSc3ccccc3)c([N+](=O)[O-])c2)cc1` [4-((R)-5-dimethylamino-1-phenylsulfanylmethylpentylamino)-N-[2'-methoxy-4'-(3-morpholin-4-ylpropyl)biphenyl-4-carbonyl]-3-nitrobenzenesulfonamide], 1200 nM.

Consider `COc1cc(CCCN2CCOCC2)ccc1-c1ccc(C(=O)NS(=O)(=O)c2ccc(N[C@H](CCCN(C)C)CSc3ccccc3)c([N+](=O)[O-])c2)cc1` [4-((R)-4-Dimethylamino-1-phenylsulfanylmethylbutylamino)-N-[2'-methoxy-4'-(3-morpholin-4-ylpropyl)biphenyl-4-carbonyl]-3-nitrobenzenesulfonamide], for which the EC50 stood at 3010 nM. On the same count and under the same terms, under `CN(C)CCCC[C@H](CSc1ccccc1)Nc1ccc(S(=O)(=O)NC(=O)c2ccc(N3CCC(C)(C)CC3)cc2)cc1[N+](=O)[O-]` [4-((R)-5-dimethylamino-1-phenylsulfanylmethylpentylamino)-N-[4-(4,4-dimethylpiperidin-1-yl)benzoyl]-3-nitrobenzenesulfonamide] stands 1080 nM; under `CC1(C)CCN(c2ccc(C(=O)NS(=O)(=O)c3ccc(N[C@@H](CCN4CCOCC4)CSc4ccccc4)c([N+](=O)[O-])c3)cc2)CC1` [N-[4-(4,4-dimethylpiperidin-1-yl)benzoyl]-4-((S)-3-morpholin-4-yl-1-phenylsulfanylmethylpropylamino)-3-nitrobenzenesulfonamide], 4200 nM; under `CC1(C)CCN(c2ccc(C(=O)NS(=O)(=O)c3ccc(N[C@H](CCCCN)CSc4ccccc4)c([N+](=O)[O-])c3)cc2)CC1` [4-((R)-5-amino-1-phenylsulfanylmethylpentylamino)-N-[4-(4,4-dimethylpiperidin-1-yl)benzoyl]-3-nitrobenzenesulfonamide], 4130 nM.

For `CC1(C)CCN(c2ccc(C(=O)NS(=O)(=O)c3ccc(N[C@H](CCN4CCOCC4)CSc4ccccc4)c([N+](=O)[O-])c3)cc2)CC1` [N-[4-(4,4-dimethylpiperidin-1-yl)benzoyl]-4-((R)-3-morpholin-4-yl-1-phenylsulfanylmethylpropylamino)-3-nitrobenzenesulfonamide], the EC50 was 368 nM. Consider `COc1cc(CCCN2CCOCC2)ccc1-c1ccc(C(=O)NS(=O)(=O)c2ccc(N[C@H](CCN(C)C)CSc3ccccc3)c([N+](=O)[O-])c2)cc1` [4-((R)-3-dimethylamino-1-phenylsulfanylmethylpropylamino)-N-[2'-methoxy-4'-(3-morpholin-4-ylpropyl)biphenyl-4-carbonyl]-3-nitrobenzenesulfonamide], for which the EC50 worked out at 399 nM.

As a reminder, the EC50 is the concentration at which the effect is half-maximal.
